Columns and labels:
Assay type in all cases: functional
[1] = tested on: Ctenocephalides felis; test: Insecticidal activity against Ctenocephalides felis
[2] = tested on: Aedes aegypti; test: Insecticidal activity against Aedes aegypti
Procedure, shortened: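 Mosquito larvae were exposed to test compounds and killing was scored. Activity is reported as the LD90 in ng/mL.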

[3] = tested on: Lucilia sericata; test: Insecticidal activity against Lucilia sericata
Procedure, shortened: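 Blowfly larvae were exposed to test compounds and killing was scored. Activity is reported as the LD90 in ng/mL.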

Molecule	LD90 [1]	LD90 [2]	LD90 [3]
CN1C(=O)[C@]23C[C@H]4C(C)(C)[C@@]5(C[C@@]41CN2CC[C@@]3(C)O)C(=O)Nc1cc2c(cc15)OC(C)(C)C=CO2 [PARAHERQUAMIDE]	>100 µg/mL	50000 ng/mL	50000 ng/mL
C=C(C)[C@H]1C(=O)c2c3c(cc4c5c(n1c24)[C@@]1(C)C(CC[C@H]2[C@](C)(/C=C/C=C(\C)C(=O)O)[C@@H](O)CC[C@@]21C)C5)C1=CC(C)(C)OC(C)(C)C1[C@@H]3O (stereo not given in full) [NOD ACID A]	1 µg/mL	500 ng/mL	300 ng/mL
C=C(C)[C@H]1C(=O)c2c3c(cc4c5c(n1c24)[C@@]1(C)[C@@H](CC[C@@H]2[C@]1(C)CC[C@]1(O)O[C@H](C(O)C(C)C(=O)O)C[C@@]21C)C5)C1=CC(C)(C)OC(C)(C)[C@H]1[C@@H]3O (stereo not given in full) [NODULISPORIC ACID A2]	10 µg/mL	800 ng/mL	600 ng/mL
CC(C)=CCc1c2c(cc3c4c([nH]c13)[C@@]1(C)[C@@H](CC[C@@H]3[C@]1(C)CC[C@]1(O)O[C@H](/C=C(\C)C(=O)[O-])C[C@@]31C)C4)C1=CC(C)(C)OC(C)(C)[C@H]1[C@@H]2O.[Na+] [NODULISPORIC ACID C1]	>100 µg/mL	–	–
IVERMECTIN	10 µg/mL	5 ng/mL	40 ng/mL
C=C(C)[C@H]1C(=O)c2c3c(cc4c5c(n1c24)[C@@]1(C)[C@@H](CC[C@@H]2[C@]1(C)CC[C@]1(O)O[C@H](/C=C(\C)C(=O)O)C[C@@]21C)C5)C1=CC(C)(C)OC(C)(C)[C@H]1[C@@H]3O [NODULISPORIC ACID A1]	5 µg/mL	200 ng/mL	300 ng/mL
CC(C)=CCc1c2c(cc3c4c([nH]c13)[C@@]1(C)[C@@H](CC[C@@H]3[C@]1(C)CC[C@]1(O)O[C@H]([C@H](O)[C@H](C)C(=O)[O-])C[C@@]31C)C4)C1=CC(C)(C)OC(C)(C)[C@H]1[C@@H]2O.[Na+]	>100 µg/mL	–	–
CC(C)=CCc1c2c(cc3c4c([nH]c13)[C@@]1(C)[C@@H](CC[C@H]3[C@](C)(/C=C/C=C(\C)C(=O)[O-])[C@@H](O)CC[C@@]31C)C4)C1=CC(C)(C)OC(C)(C)[C@H]1[C@@H]2O.[Na+] [NODULISPORIC ACID C SODIUM]	10 µg/mL	10000 ng/mL	10500 ng/mL
